# Data published in ChEMBL document CHEMBL1150774, “1-[(Imidazolidin-2-yl)imino]indazole. Highly alpha 2/I1 selective agonist: synthesis, X-ray structure, and biological activity” (J Med Chem, 2008).
# The source made the active and inactive calls. The calls are words filed in the database; no cut-off is given here.
# How the values were obtained:
# [1] = target: Nischarin (Rattus norvegicus, UniProt Q4G017); assay: Displacement of [3H]clonidine from imidazoline 1 receptor in Sprague-Dawley rat kidney
# Chain of Nischarin (Q4G017 whole entry): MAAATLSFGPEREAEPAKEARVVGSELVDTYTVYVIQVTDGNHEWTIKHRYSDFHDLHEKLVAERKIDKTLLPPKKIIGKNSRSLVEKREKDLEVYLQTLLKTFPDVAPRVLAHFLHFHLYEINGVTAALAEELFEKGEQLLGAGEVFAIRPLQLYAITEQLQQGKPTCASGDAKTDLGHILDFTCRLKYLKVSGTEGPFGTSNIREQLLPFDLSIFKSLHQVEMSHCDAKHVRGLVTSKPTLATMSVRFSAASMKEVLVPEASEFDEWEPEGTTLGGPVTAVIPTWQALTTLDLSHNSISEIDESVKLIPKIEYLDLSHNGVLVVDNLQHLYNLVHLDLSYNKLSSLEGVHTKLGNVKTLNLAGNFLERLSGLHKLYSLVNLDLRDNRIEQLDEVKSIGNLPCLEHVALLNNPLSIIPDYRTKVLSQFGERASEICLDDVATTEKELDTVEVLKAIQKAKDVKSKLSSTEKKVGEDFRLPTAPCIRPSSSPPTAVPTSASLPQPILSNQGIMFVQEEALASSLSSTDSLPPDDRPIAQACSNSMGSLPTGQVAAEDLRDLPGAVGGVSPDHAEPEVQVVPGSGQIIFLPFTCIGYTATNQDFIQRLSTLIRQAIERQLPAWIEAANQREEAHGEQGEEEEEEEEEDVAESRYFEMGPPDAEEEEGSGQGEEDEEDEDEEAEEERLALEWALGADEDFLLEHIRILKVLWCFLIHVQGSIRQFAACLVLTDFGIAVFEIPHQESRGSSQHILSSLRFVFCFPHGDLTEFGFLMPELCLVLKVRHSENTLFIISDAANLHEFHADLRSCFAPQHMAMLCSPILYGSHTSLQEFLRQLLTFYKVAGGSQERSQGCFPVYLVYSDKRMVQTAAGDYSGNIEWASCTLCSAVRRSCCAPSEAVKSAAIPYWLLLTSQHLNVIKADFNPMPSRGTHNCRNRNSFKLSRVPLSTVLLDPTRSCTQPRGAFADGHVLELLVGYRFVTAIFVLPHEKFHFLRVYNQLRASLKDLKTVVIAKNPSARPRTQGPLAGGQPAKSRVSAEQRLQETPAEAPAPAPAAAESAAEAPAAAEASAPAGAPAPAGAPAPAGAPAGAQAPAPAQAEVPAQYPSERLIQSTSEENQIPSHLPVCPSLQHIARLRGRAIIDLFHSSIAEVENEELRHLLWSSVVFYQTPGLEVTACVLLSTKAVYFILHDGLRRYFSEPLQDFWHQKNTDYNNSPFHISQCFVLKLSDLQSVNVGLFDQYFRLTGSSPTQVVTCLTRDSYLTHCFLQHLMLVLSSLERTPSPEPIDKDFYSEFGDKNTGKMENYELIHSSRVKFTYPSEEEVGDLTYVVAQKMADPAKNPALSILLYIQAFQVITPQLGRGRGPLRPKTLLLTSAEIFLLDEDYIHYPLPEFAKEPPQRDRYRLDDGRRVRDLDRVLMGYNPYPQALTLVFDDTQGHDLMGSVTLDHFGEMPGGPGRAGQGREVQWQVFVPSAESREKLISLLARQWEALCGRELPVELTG
# Procedure, shortened: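 Crude P2 membranes from male rat kidney (250-280 g), 0.2-0.5 mg protein. Labelled with 3 nM [3H]clonidine; 10 µM rauwolscine present to block α2 sites; specific binding defined by 10 µM rilmenidine. 11 test concentrations. 50 mM Tris-HCl pH 7.4, 45 min at room temperature. Filtration, scintillation counting; IC50 is displacement of 50% of specific binding.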
# [2] = Displacement of [3H]2BFI from imidazoline 2 receptor in Sprague-Dawley rat brain
# Procedure, shortened: (§1)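 Crude P2 membranes from male rat brain (250-280 g), washed and stored at -70 °C. 0.2-0.3 mg protein incubated with 11 concentrations (0.01 nM to 100 µM) plus 1 nM [3H]2BFI (I2) or 1 nM [3H]RX821002 (α2). Nonspecific binding: 10 µM BU224 (I2) or 10 µM rauwolscine (α2). Run in triplicate, 45 min at room temperature. Ki by Cheng-Prusoff, 3-4 experiments.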
# [3] = organism: Rattus norvegicus; assay: Selectivity for Sprague-Dawley rat alpha 2 adrenoceptor over Sprague-Dawley rat imidazoline 1 receptor
# [4] = Displacement of [3H][…] from alpha2 adrenoceptor in Sprague-Dawley rat brain; procedure, shortened: as §1
# [5] = system: Rattus norvegicus; assay: Hypotensive activity in Wistar rat assessed as decrease in heart rate at 0.1 mg/kg, iv after 60 mins; assay type: functional
# Procedure, shortened: (§2)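 Male rats (200-250 g) anaesthetised with thiopental 70 mg/kg ip, then maintained at 30 (µg/kg)/min. Saline-thiopental infusion at 1.2 mL/h; 40 min recovery, then 40 min saline. Compound given as iv bolus at 0.1 mg/kg. MAP and HR recorded directly at 100 Hz. ΔMAP and ΔHR taken relative to time 0; 4-7 experiments; repeated-measures ANOVA.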
# [6] = system: Rattus norvegicus; assay: Hypotensive activity in Wistar rat assessed as decrease in mean arterial blood pressure at 0.1 mg/kg, iv after 30 mins; assay type: functional; procedure, shortened: as §2
# [7] = system: Rattus norvegicus; assay: Hypotensive activity in Wistar rat assessed as decrease in heart rate at 0.1 mg/kg, iv after 10 mins; assay type: functional; procedure, shortened: as §2
# [8] = system: Rattus norvegicus; assay: Hypotensive activity in Wistar rat assessed as decrease in mean arterial blood pressure at 0.1 mg/kg, iv after 90 mins; assay type: functional; procedure, shortened: as §2
# [9] = system: Rattus norvegicus; assay: Hypotensive activity in Wistar rat assessed as decrease in mean arterial blood pressure at 0.1 mg/kg, iv after 60 mins; assay type: functional; procedure, shortened: as §2
# [10] = organism: Rattus norvegicus; assay: Hypotensive activity in Wistar rat assessed as mean arterial blood pressure; assay type: functional
# [11] = system: Rattus norvegicus; assay: Hypotensive activity in Wistar rat assessed as decrease in heart rate at 0.1 mg/kg, iv after 30 mins; assay type: functional; procedure, shortened: as §2
# [12] = system: Rattus norvegicus; assay: Hypotensive activity in Wistar rat assessed as decrease in mean arterial blood pressure at 0.1 mg/kg, iv after 10 mins; assay type: functional; procedure, shortened: as §2
# [13] = system: Rattus norvegicus; assay: Reversal of hypotensive activity in Wistar rat at 10 mg/kg, iv in presence of RX821002; assay type: functional, organism-based; parameters: dose 10 mg/kg
# [14] = system: Rattus norvegicus; assay: Hypotensive activity in Wistar rat assessed as decrease in heart rate at 0.1 mg/kg, iv after 90 mins; assay type: functional; procedure, shortened: as §2
SMILES,IC50 [1],Ki [2],Selectivity ratio [3],Ki [4],Activity [5],Activity [6],Activity [7],Activity [8],Activity [9],ED50 [10],Activity [11],Activity [12],Activity [13],Activity [14]
Clc1ccc2nn(N=C3NCCN3)cc2c1,24.7 µM,33.2 µM,0.33,74.1 µM,–,–,–,–,–,–,–,–,–,–
Cc1cccc2cnn(N=C3NCCN3)c12.Cl,0.387 µM,2.52 µM,7.23,0.0535 µM,-122.9 bpm,-40.6 mmHg,-110 bpm,-43.2 mmHg,-43.5 mmHg,0.6 µg/kg,-115 bpm,-14.8 mmHg,Active,-119.9 bpm
Clc1cccc2nn(N=C3NCCN3)cc12,47.8 µM,13.1 µM,15.3,3.14 µM,–,–,–,–,–,–,–,–,–,–
Cc1ccc2cnn(N=C3NCCN3)c2c1.Cl,–,19.2 µM,–,0.0491 µM,-26.4 bpm,-23.4 mmHg,-71.8 bpm,-11 mmHg,-20.8 mmHg,–,-43.5 bpm,-13.2 mmHg,–,-22.2 bpm
Cc1cccc2c1cnn2N=C1NCCN1.Cl,38.5 µM,10.4 µM,1040,0.0371 µM,-22.7 bpm,-29 mmHg,-104.2 bpm,-10.1 mmHg,-14.1 mmHg,–,-88.3 bpm,-17.7 mmHg,–,-2.1 bpm
c1ccc2nn(N=C3NCCN3)cc2c1,–,77.8 µM,–,78.3 µM,–,–,–,–,–,–,–,–,–,–
Cl.c1ccc(-c2nn(N=C3NCCN3)c3ccccc23)cc1,76.5 µM,0.684 µM,2.96,25.8 µM,-11.1 bpm,-7.6 mmHg,-17.7 bpm,-11.4 mmHg,-10 mmHg,–,-10.1 bpm,-4.1 mmHg,–,-12.7 bpm
Cc1ccc2cn(N=C3NCCN3)nc2c1,19.7 µM,42.9 µM,0.39,50.7 µM,–,–,–,–,–,–,–,–,–,–
Cc1cccc2nn(N=C3NCCN3)cc12,–,35.1 µM,–,11.8 µM,–,–,–,–,–,–,–,–,–,–
Cc1ccc2nn(N=C3NCCN3)cc2c1,13.4 µM,11.4 µM,0.29,45.6 µM,–,–,–,–,–,–,–,–,–,–
Cc1cc2ncn(N=C3NCCN3)c2cc1C,–,> 10 µM,–,10.1 µM,–,–,–,–,–,–,–,–,–,–
Cl.Clc1cccc2c1cnn2N=C1NCCN1,31.5 µM,11.1 µM,511,0.0616 µM,-24.3 bpm,-14 mmHg,-60.8 bpm,-10.9 mmHg,-12.3 mmHg,–,-32.2 bpm,-10.9 mmHg,–,-19 bpm
Cl.Clc1ccc2c(cnn2N=C2NCCN2)c1,17 µM,20.6 µM,149,0.114 µM,12.8 bpm,-1.4 mmHg,0.6 bpm,-1.1 mmHg,-2.8 mmHg,–,7.2 bpm,-0.2 mmHg,–,28.6 bpm
Cl.c1ccc2c(c1)cnn2N=C1NCCN1 [MARSANIDINE HYDROCHLORIDE],54.5 µM,16.9 µM,3880,0.0141 µM,-31.4 bpm,-30.9 mmHg,-48.5 bpm,-22.1 mmHg,-29 mmHg,–,-49 bpm,-6.9 mmHg,–,-9.7 bpm
c1ccc2c(c1)ncn2N=C1NCCN1,> 100 µM,> 10 µM,> 16.6,6.02 µM,–,–,–,–,–,–,–,–,–,–
Cc1nn(N=C2NCCN2)c2ccccc12,–,–,–,71.1 µM,–,–,–,–,–,–,–,–,–,–
c1ccc2c(c1)nnn2N=C1NCCN1,84.6 µM,> 10 µM,< 8.46,> 10 µM,–,–,–,–,–,–,–,–,–,–
COc1ccc2cnn(N=C3NCCN3)c2c1.Cl,–,33.6 µM,–,0.0962 µM,-4.1 bpm,-17.1 mmHg,-33 bpm,-5.3 mmHg,-11.6 mmHg,–,-23.6 bpm,-16.5 mmHg,–,14.3 bpm
Cc1ccc2c(cnn2N=C2NCCN2)c1.Cl,20.3 µM,7.16 µM,460,0.0442 µM,-1 bpm,-3.6 mmHg,-104.2 bpm,-4.9 mmHg,-4.6 mmHg,–,-3.2 bpm,-4.1 mmHg,–,-3 bpm
COc1cccc2c1cnn2N=C1NCCN1.Cl,13.5 µM,5.98 µM,0.19,69.6 µM,-12.5 bpm,-7.6 mmHg,-18.6 bpm,-12.9 mmHg,-11 mmHg,–,-9.7 bpm,-3.7 mmHg,–,-11.6 bpm
